Lmaj promast: Leishmania major promastigote growth inhibition, primary screen; AID 1063, 2008; Leishmania major promastigotes, resazurin fluorescence viability; hit rate 9% among 200,000; inhibition, % at 10 µM; in the data active = inhibition above about 50%;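 note: promastigotes grown with compound for 44 hours at 28 °C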
Diaph act CS: compounds boosting diaphorase resazurin reduction – biochemical, uHTS, resorufin fluorescence, counter-screen for diaphorase-coupled primary assays, primary screen | Diaphorase/resazurin coupled assay, 16 min; stronger effect = higher value; 1 = vehicle wells, 0 = NADH-free wells | activation factor at 20 µM | hit rate 0.005% among 190,000 | AID 1229, 2008;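 active = diaphorase activity raised at least twofold by the compound at 20 µM; inactive = activation factor below 2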
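Material: purified diaphorase enzyme from Clostridium kluyveri / Medium: HEPES pH 7.4 buffer with MgCl2 and Tween 20 / Schedule: enzyme reaction of 16 min at room temperature / Measured by: resorufin fluorescence, excitation 544 nm, emission 590 nm / Evaluation: rise in resorufin formation, marking diaphorase activation or chemical reduction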
PMI act: activators of human PMI, primary screen, biochemical, fluorescence intensity, near-Km mannose 6-phosphate; purified human PMI, coupled resazurin fluorescence, 20 min; stronger effect = higher value; 1 = vehicle control, 0 substrate-free wells; activation factor at 20 µM; hit rate 0.005% among 190,000; AID 1214, 2008;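 active = activation factor of 2 or more at 20 µM, relative to plate controls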
Target sequence (P34949 whole entry, looked up): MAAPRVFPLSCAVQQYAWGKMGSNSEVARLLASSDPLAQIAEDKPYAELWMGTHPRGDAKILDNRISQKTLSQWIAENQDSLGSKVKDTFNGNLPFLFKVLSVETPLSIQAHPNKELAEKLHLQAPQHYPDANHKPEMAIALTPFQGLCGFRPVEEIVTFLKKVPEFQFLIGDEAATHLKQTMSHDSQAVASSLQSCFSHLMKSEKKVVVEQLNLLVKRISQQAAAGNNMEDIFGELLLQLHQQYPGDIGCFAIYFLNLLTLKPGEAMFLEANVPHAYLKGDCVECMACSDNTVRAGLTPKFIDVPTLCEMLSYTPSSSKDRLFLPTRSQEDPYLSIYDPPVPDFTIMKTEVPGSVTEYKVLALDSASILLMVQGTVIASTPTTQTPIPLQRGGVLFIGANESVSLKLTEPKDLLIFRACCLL
WT yeast gro inh: growth inhibition of WT strain, primary screen, mitochondrial fusion inhibitor project, WT and mutant strains, chemical genetic | hit rate 2.1% among 190,000 | mitochondrial fusion phenotypic screen | inhibition, % at 10 µM; in the data active = inhibition above about 58%; tested in S. cerevisiae
PMI act satM6P: human PMI activators, high substrate, primary screen, biochemical, fluorescence intensity, near-saturating mannose 6-phosphate; Mannose-6-phosphate isomerase (Homo sapiens), P34949; coupled PMI enzyme assay, resazurin fluorescence, 20 min; stronger effect = higher value; 1 = untreated enzyme, 0 = substrate-free blank; activation factor at 20 µM; hit rate 0.34% among 190,000; AID 1216, 2008;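 active = activation factor of 2 or more at 20 µM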
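Test system: human phosphomannose isomerase with PGI, G6PDH, diaphorase coupling enzymes; amount: 15 ng/mL PMI; incubation: enzyme reaction with compound 20 min at room temperature; technique: resorufin fluorescence (Ex 544/Em 590 nm) from resazurin via diaphorase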
An asterisk follows results filed as active. Compounds with a hit are over-represented: about 10% of the library has one in this group of screens.

CC(C)(C)c1ccc(C(=O)Nc2cccc([N+](=O)[O-])c2)cc1 was read as Lmaj promast 4, Diaph act CS 1, PMI act 1, WT yeast gro inh 62* and PMI act satM6P 1.
Screening O=C(CN(c1ccc2c(c1)OCCO2)S(=O)(=O)c1ccccc1)NCc1ccc(Cl)cc1 returned Lmaj promast 98*, Diaph act CS 0.7, PMI act 1, WT yeast gro inh 14 and PMI act satM6P 0.9.
`Cc1nc2sc(C(N)=O)c(N)c2c(C)c1CC(=O)c1ccccc1` gave Lmaj promast 11, Diaph act CS 1, PMI act 1.7, WT yeast gro inh -4 and PMI act satM6P 2*.
`COc1ccc(CCNC(=O)N2c3ccccc3Sc3ccccc32)cc1` gave Lmaj promast 68*.
For COCCNC(=O)c1noc2c1CCc1cc(OC)ccc1-2 the results were Lmaj promast -10, Diaph act CS 0.9, PMI act 0.9, WT yeast gro inh -3 and PMI act satM6P 0.9.
`CCCc1nc2oc3c(NCCN4CCOCC4)ncnc3c2c2c1CCCC2` gave Diaph act CS 0.9, PMI act 1 and PMI act satM6P 1.
O=C(COc1ccc([N+](=O)[O-])cc1)Nc1ccc(C(=O)Nc2ccccc2C(=O)O)cc1 was read as Lmaj promast -11, Diaph act CS 0.8, PMI act 1.1, WT yeast gro inh 10 and PMI act satM6P 1.
Screening O=C(Nc1ccc(C2CC2(Cl)Cl)cc1)c1ccccc1Br (centres undefined) returned Lmaj promast 83*, Diaph act CS 0.9, PMI act 0.8, WT yeast gro inh 38 and PMI act satM6P 1.
Screening CCOC(=O)c1c(-c2cccs2)csc1NC(C)=O returned Lmaj promast -7, Diaph act CS 0.9, PMI act 0.9, WT yeast gro inh 10 and PMI act satM6P 1.
Screening CC(C)N1CCN(CC#Cc2ccccc2)CC1CCO (centres undefined) returned Lmaj promast -3 and WT yeast gro inh 1.
`O=C(CSc1nc2c(sc3ccccc32)c(=O)n1CCCN1CCCC1)NCc1ccco1` gave Lmaj promast 95*, Diaph act CS 0.8, PMI act 1, WT yeast gro inh 16 and PMI act satM6P 1.
For N#CC1=C(N)C2=CCCC[C@H]2[C@H](c2cccc(F)c2)C1(C#N)C#N the results were Lmaj promast 81*, Diaph act CS 1, PMI act 1.1, WT yeast gro inh 39 and PMI act satM6P 1.2.
For COc1ccc2[nH]c(=O)c(CN(C(=O)c3ccccn3)c3ccccc3)cc2c1 the results were Lmaj promast 100*, Diaph act CS 0.8, PMI act 0.9, WT yeast gro inh 8 and PMI act satM6P 0.9.
For NNC(=O)/C(=N/Nc1ccccc1)S(=O)(=O)c1ccc(Cl)cc1 the results were Lmaj promast -2, Diaph act CS 0.9, PMI act 1.1, WT yeast gro inh 69* and PMI act satM6P 1.1.
For O=C(NCc1cccnc1)C(=O)NCC(c1ccco1)N1CCN(c2ccc(F)cc2)CC1 (centres undefined) the results were Lmaj promast 48, Diaph act CS 1, PMI act 1, WT yeast gro inh -3 and PMI act satM6P 1.1.
`COc1ccc(/C=N\N=C2/SC(CC(=O)O)C(=O)N2c2ccc(O)cc2)cc1OC` (centres undefined) gave Lmaj promast 56*, Diaph act CS 0.9, PMI act 1, WT yeast gro inh -24 and PMI act satM6P 1.1.
O=C(C1CCCC1)N1CCN=C1SCc1cccc([N+](=O)[O-])c1 was read as Lmaj promast 12, Diaph act CS 1, PMI act 1, WT yeast gro inh 4 and PMI act satM6P 1.1.
For CCCCN(CC)CCCNC(=S)Nc1ccc2nc(N3CCN(C)CC3)cc(C)c2c1 the results were Lmaj promast 56*, Diaph act CS 1.4, PMI act 1.1, WT yeast gro inh 22 and PMI act satM6P 0.9.
`C=CCNC(=O)NC(=O)COC(=O)CNS(=O)(=O)c1ccc(F)c(F)c1F` gave Lmaj promast 0, Diaph act CS 1.1, PMI act 1.2, WT yeast gro inh -3 and PMI act satM6P 1.1.
For COc1ccc(CCNC(=O)C2CCCN(Cc3nc(-c4ccccc4C)oc3C)C2)cc1OC (centres undefined) the results were Lmaj promast 92*, Diaph act CS 1, PMI act 1, WT yeast gro inh 1 and PMI act satM6P 1.
OCc1cn(-c2ccccc2)nc1-c1ccc(-c2nn(-c3ccccc3)cc2CO)cc1 was read as Lmaj promast 0, Diaph act CS 0.8, PMI act 0.9, WT yeast gro inh -9 and PMI act satM6P 0.9.
Screening CCn1c(NC(=O)C(C)C)c2ccccc2nc1=O returned Lmaj promast 3, Diaph act CS 0.9, PMI act 0.9, WT yeast gro inh 7 and PMI act satM6P 1.
For COC(C(=O)Nc1cccc([N+](=O)[O-])c1)c1ccccc1 (centres undefined) the results were Lmaj promast -3, Diaph act CS 1, PMI act 1.1, WT yeast gro inh 4 and PMI act satM6P 1.
`Cc1[nH]c2ccccc2c1C(=O)NS(=O)(=O)Nc1ccc(F)cc1` gave Lmaj promast -11, Diaph act CS 0.9, PMI act 1.2, WT yeast gro inh -15 and PMI act satM6P 1.
Screening CC(C)N(C)NC(=S)Nc1ccccc1 returned Lmaj promast 62*, Diaph act CS 1, PMI act 0.9, WT yeast gro inh -9 and PMI act satM6P 1.
O=C1NC2(NN1c1ccccc1)C1CC3CC(C1)CC2C3 (centres undefined) was read as Lmaj promast -5, Diaph act CS 0.9, PMI act 1, WT yeast gro inh -6 and PMI act satM6P 1.
Screening O=C(Cn1cnc2cc([N+](=O)[O-])ccc2c1=O)NCc1ccccc1 returned Lmaj promast 60*, Diaph act CS 0.8, PMI act 1.3, WT yeast gro inh 1 and PMI act satM6P 1.

Screens (PubChem)
